# Active and inactive are the calls of the source. No cut-off for these calls is given here.
# Tests used:
# [1] = Drug uptake in human A549 cells assessed as mean fluorescence intensity at 2.5 uM after 4 hrs by flow cytometry (reference value: 5.4 +/- 1.5); assay type: ADME, cell-based; details: a549, 4 h
# [2] = Drug uptake in human A549 cells assessed as mean fluorescence intensity at 2.5 uM after 24 hrs by flow cytometry (reference value: 5.4 +/- 1.5); assay type: ADME, cell-based; details: a549, 24 h
# [3] = tested on: A549; assay: Photocytotoxicity against human A549 cells assessed as decrease in cell viability at 500 to 5000 nM preincubated for 1 hr followed by 0.77 mW/cm2 white light irradiation measured after 24 hrs by MTT assay; assay type: functional, cell-based; details: TDE = time-dependent effect
# Summary of the method: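 A549 cells (1×10^4/well), plated overnight, given compound for 1 h in serum-free medium, washed twice with PBS, irradiated 0.5, 1, 2 or 4 h at 0.77 mW/cm² (37 °C, 5% CO₂), then 24 h in regular medium; MTT 0.5 mg/mL for 6 h, formazan dissolved in 0.01 N HCl/10% SDS, A550.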
# [4] = Cell cycle arrest in human A549 cells assessed as accumulation at subG1 phase at 2.5 uM preincubated for 1 hr followed by 0.77 mW/cm2 white light irradiation for 80 mins measured after 24 hrs in presence of 50 uM of beta-carotene by propidium iodide staining based flow cytometry (reference value: 8.2 +/- 1.1%); assay type: functional
# [5] = Photocytotoxicity against human L-132 cells at 50 uM using 0.77 mW/cm2 white light irradiation by MTT assay; assay type: toxicity, cell-based; details: l132, 50 µM
# [6] = tested on: A549; assay: Induction of apoptosis in human A549 cells assessed as pro-caspase 3 level at 2.5 uM preincubated for 1 hr followed by 0.77 mW/cm2 white light irradiation for 80 mins measured after 16 hrs by immunoblot analysis relative to control; assay type: functional
# Summary of the method: (§1)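 Whole-cell extracts from A549 cells (1×10^6) treated with 0 or 2.5 µM compound, photo-exposed 80 min, lysed in Tris pH 7.4/NaCl/EDTA/Triton with protease inhibitors; 30 µg protein on 12% SDS-PAGE, nitrocellulose, milk block, caspase-3 antibody overnight 4 °C, HRP secondary, chemiluminescence; band ratio to normal control (=1) after loading-control normalisation.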
# [7] = species: Bos taurus; assay: Binding affinity to calf thymus duplex DNA assessed as decrease in intensities of maximum absorption at 50 uM by spectrophotometric titration analysis
# [8] = Drug uptake in endoplasmic reticulum of human A549 cells at 100 nM measured up to 4 hrs by ER-Tracker green staining based confocal microscopy; assay type: ADME, cell-based; details: a549, 4 h, 0.1 µM
# Summary of the method: (§2)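 Overnight-seeded A549 cells loaded with dye (100 nM), incubation periods 0.5-4 h tested, then ER-Tracker Green (500 nM) or MitoTracker Green (100 nM) for 30 min at 37 °C; washed, confocal imaging: trackers ex 488/em 500-530 nm, dye ex 543/em 560-640 nm; overlap of images judged.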
# [9] = tested on: A549; assay: Induction of apoptosis in human A549 cells assessed as accumulation at subG1 phase at 5 to 50 uM preincubated for 1 hr followed by 0.77 mW/cm2 white light irradiation for 80 mins measured after 24 hrs by propidium iodide staining based flow cytometry relative to control; assay type: functional
# Summary of the method: (§3)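 Cells exposed 1 h to compound (5-50 µM; vehicle 0.1% DMSO), washed, then irradiated (0.77 mW/cm²) for 0, 30 or 80 min; after serum addition kept 24 h. PI/RNase A staining in hypotonic 0.1% citrate-0.1% Triton X-100, 30 min, 37 °C; sub-G1 peak by flow cytometry, debris gated out, ≥2×10^4 cells; five replicates, mean ± SEM.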
# [10] = Cell cycle arrest in human A549 cells assessed as accumulation at subG1 phase at 2.5 uM preincubated for 1 hr followed by 0.77 mW/cm2 white light irradiation for 80 mins measured after 24 hrs by propidium iodide staining based flow cytometry (reference value: 8.2 +/- 1.1%); assay type: functional
# [11] = Drug uptake in human L-132 cells assessed as mean fluorescence intensity at 2.5 uM after 16 hrs by flow cytometry (reference value: 4.6 +/- 1.2); assay type: ADME, cell-based; details: l132, 16 h
# [12] = tested on: A549; assay: Induction of apoptosis in human A549 cells assessed as pro-caspase 3 level at 2.5 uM preincubated for 1 hr followed by 0.77 mW/cm2 white light irradiation for 80 mins measured after 24 hrs by immunoblot analysis relative to control; assay type: functional; summary of the method: as §1
# [13] = Drug uptake in human L-132 cells assessed as mean fluorescence intensity at 2.5 uM after 8 hrs by flow cytometry (reference value: 4.6 +/- 1.2); assay type: ADME, cell-based; details: l132, 8 h
# [14] = Cytotoxicity against human L-132 cells assessed as reduction in cell viability at 50 uM under dark condition by MTT assay; assay type: toxicity, cell-based; details: l132, 50 µM
# [15] = tested on: A549; assay: Induction of morphological changes in human A549 cells assessed as irregular disruptions in optical diffraction halo preincubated for 1 hr followed by 0.77 mW/cm2 white light irradiation for 80 mins measured after 24 hrs by phase contrast microscopy; assay type: functional, cell-based
# Summary of the method: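 A549 cells (1×10^5/well) on coverslips given vehicle (0.1% DMSO) or compound (0.625, 1.25, 2.5 µM) for 1 h, then irradiated 80 min (0.77 mW/cm²); kept 24 h in regular medium and examined unstained by phase-contrast microscopy (40× objective); representative fields imaged; experiments done three times.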
# [16] = tested on: A549; assay: Induction of apoptosis in human A549 cells assessed as pro-caspase 3 level at 2.5 uM preincubated for 1 hr followed by 0.77 mW/cm2 white light irradiation for 80 mins measured after 8 hrs by immunoblot analysis relative to control; assay type: functional; summary of the method: as §1
# [17] = Drug uptake in human A549 cells assessed as mean fluorescence intensity at 2.5 uM after 16 hrs by flow cytometry (reference value: 5.4 +/- 1.5); assay type: ADME, cell-based; details: a549, 16 h
# [18] = Drug uptake in mitochondria of human A549 cells at 100 nM measured up to 4 hrs by Mito-Tracker green staining based confocal microscopy; assay type: ADME; details: a549, 4 h, 0.1 µM; summary of the method: as §2
# [19] = tested on: A549; assay: Induction of apoptosis in human A549 cells assessed as decrease in pro-caspase 3 level at 2.5 uM preincubated for 1 hr followed by in 0.77 mW/cm2 white light irradiation for 80 mins by immunoblot analysis; assay type: functional, cell-based; details: TDE = time-dependent effect; summary of the method: as §1
# [20] = Drug uptake in human A549 cells assessed as mean fluorescence intensity at 2.5 uM after 8 hrs by flow cytometry (reference value: 5.4 +/- 1.5); assay type: ADME, cell-based; details: a549, 8 h
# [21] = Toxicity in human A549 cells assessed as alteration in cell morphology at 100 nM measured up to 4 hrs in dark by confocal microscopy; assay type: cell-based; details: a549, 4 h, 0.1 µM
# [22] = species: Bos taurus; assay: Binding affinity to calf thymus duplex DNA assessed as decrease in intensities of maximum absorption at 50 uM by spectrophotometric titration analysis
# [23] = Induction of apoptosis in human A549 cells assessed as accumulation at subG1 phase up to 50 uM measured after 24 hrs under dark condition by propidium iodide staining based flow cytometry; assay type: cell-based; details: a549, 24 h; summary of the method: as §3
# [24] = Drug uptake in cytoplasm of human A549 cells at 1 uM after 0.25 to 3 hrs by Hoechst 33342 staining based fluorescence microscopy; assay type: ADME, cell-based; details: a549, 1 µM
# Summary of the method: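 A549 cells on coverslips loaded with dyes (1 µM) for 0.25, 0.5, 1, 2 or 3 h at 37 °C, washed, counterstained with Hoechst 33342 (10 µM), mounted in 70% glycerol; red dye and blue nuclear fluorescence imaged by fluorescence microscopy (40×) and overlaid.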
smiles,measurement,setting,value
CCC1=C(C)C2=C(C)c3c(C)c(CC)c(C)n3[B-](F)(F)[N+]2=C1/C=C/c1ccc(O[C@H]2O[C@H](CO)[C@@H](O)[C@H](O)[C@H]2O)cc1,Flu intensity,[1],66.2 to 68.9
same,Flu intensity,[2],46.7
same,Activity,[3],Tde
same,Activity,[4],51.8%
same,Activity,[5],5 to 7%
same,fold change (FC),[6],0.6
same,Activity,[7],Active
same,Drug uptake,[8],Active
same,fold change (FC),[9],5 - 6
same,Activity,[10],68.8%
same,Flu intensity,[11],41.5
same,fold change (FC),[12],0.2
same,Flu intensity,[13],49.5
same,Activity,[14],Non-Toxic
same,Activity,[15],Dose-dependent effect
same,fold change (FC),[16],0.8
same,Flu intensity,[17],41.6 to 52.5
same,Drug uptake,[18],Active
same,Activity,[19],Tde
same,Flu intensity,[20],49.4 to 58.4
same,Activity,[21],Non-Toxic
same,Activity,[22],Active
same,Activity,[23],Non-Toxic
same,Drug uptake,[24],Active

# Reference: ChEMBL document CHEMBL3865807, “Syntheses and photodynamic activity of some glucose-conjugated BODIPY dyes” (Eur J Med Chem, 2016)
